The test system of data set [1] is HL-60 (acute myeloid leukemia). The data set can be described thus: IncuCyte real-time proliferation assay, HL-60. To be noted: HL-60, 72 h; * mean of two independent experiments ± SEM. It is filed as cell-based.
The test system of data set [2] is LN-229 (glioblastoma). The data set can be described thus: IncuCyte real-time proliferation assay, LN-229. It is filed as cell-based. To be noted: LN-229, 72 h; * mean of two independent experiments ± SEM.
Data set [3] deals with hCoV-229E. It is filed as cell-based, human corona virus 229E. The conditions noted are these: […]; (*) mean of three independent experiments ± SEM.
Data set [4] relates to Capan-1 (pancreatic adenocarcinoma). Nature of the data set: IncuCyte real-time proliferation assay, Capan-1. To be noted: Capan-1, 72 h; * mean of two independent experiments ± SEM. It is filed as cell-based.
Data set [5] relates to HCT-116 (colorectal carcinoma). The data set can be described thus: IncuCyte real-time proliferation assay, HCT-116. It is filed as cell-based. To be noted: HCT-116, 72 h; * mean of two independent experiments ± SEM.
Data set [6] concerns Z-138 (non-Hodgkin lymphoma). The data set can be described thus: IncuCyte real-time proliferation assay, Z-138. It is filed as cell-based. The conditions noted are these: Z-138, 72 h; * mean of two independent experiments ± SEM.
For data set [7], the system named is peripheral blood mononuclear cells (PBMCs). The data set can be described thus: In vitro apoptosis induction assay in PBMC. It is filed as cell-based. The conditions noted are these: 72 h; for viability of normal PBMCs: PBMC from two healthy donors, 100 to 0.16 µM; for number of apoptotic and dead cells: PBMC, 100 µM, caspase-3/7 and PI. In short, it runs like this: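 Counter-screen on normal PBMCs from two healthy donors. Cells were exposed to graded test-compound concentrations with Caspase-3/7 Green Reagent added. Activated intracellular caspase-3/7 cleaves the reagent at its DEVD motif, marking apoptotic cells. Propidium iodide staining separated dead from live cells. Read-out: numbers of apoptotic and dead cells.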

Data set [8] has as its system HEL 299 cells.
For data set [9], the system named is K-562 (chronic myeloid leukemia). The data set can be described thus: IncuCyte real-time proliferation assay, K-562. It is filed as cell-based. The conditions noted are these: K-562, 72 h; * mean of two independent experiments ± SEM.
Data set [10] concerns NCI-H460 (lung carcinoma). The data set can be described thus: IncuCyte real-time proliferation assay, NCI-H460. The conditions noted are these: NCI-H460, 72 h; * mean of two independent experiments ± SEM. It is filed as cell-based.
Data set [11] has as its system alpha-tubulin in HEp-2 cells. Nature of the data set: Tubulin immune fluorescence staining in HEp-2 cells. It is filed as cell-based, human. To be noted: HEp-2 cells treated for 3 h.
The subject of data set [12] is DND-41 (acute lymphoblastic leukemia). Nature of the data set: IncuCyte real-time proliferation assay, DND-41. It is filed as cell-based. The conditions noted are these: DND-41, 72 h; * mean of two independent experiments ± SEM.

Results on 3 molecules are retold here after PMC8223195 (Molecular Diversity, 2021).

A word on the IC50: it is the midpoint of a concentration-inhibition curve. Lower therefore signals inhibition by little substance. A word on the EC50: it is the concentration giving half of the maximal effect. A lower EC50 goes with greater potency. As usually defined, the CC50 is the concentration giving 50% cytotoxicity. Read a low CC50 as greater toxicity to the cells.

As to `Cc1ccc(C(=O)C2Sc3nnc(-n4nc(C)cc4C)n3NC2c2cc(F)c(F)c(F)c2)cc1` (racemic) [Compound 5j, ( ±)-(3-(3,5-Dimethyl-1H-pyrazol-1-yl)-6-(3,4,5-trifluorophenyl)-6,7-dihydro-5H-[1,2,4]triazole [3,4-b][1,3,4]thiadiazin-7-yl)(p-tolyl)methanone], the IC50 in data set [1] worked out at 13000 ± 2800 nM; in [2] it was 2700 ± 200 nM; in data set [4] it was 2300 ± 200 nM; in data set [5], 2500 ± 90 nM; in data set [6] it was 1900 ± 30 nM; in data set [9] it was 3400 ± 200 nM. Further, the IC50 in [10] came out at 56000 nM; in data set [12], 2400 ± 400 nM. This molecule also registered an EC50 in [3] of more than 100000 nM. Also, the “viability of normal PBMCs” value in [7] is on record as “did not inhibit the viability”. For the same molecule, in data set [7], the “number of apoptotic and dead cells” value was “small increase in the number of apoptotic and dead cells”. Also, half-maximal cytotoxicity in [8] (CC50) was put at 23800 nM. In addition, the polymerization of tubulin result in [11] is “inhibit the polymerization of tubulin in a dose-dependent manner”.
`COc1ccc(C(=O)C2Sc3nnc(-n4nc(C)cc4C)n3NC2c2ccco2)cc1` (racemic) [Compound 5q, ( ±)-(3-(3,5-Dimethyl-1H-pyrazol-1-yl)-6-(furan-2-yl)-6,7-dihydro-5H-[1,2,4]triazolo[3,4-b][1,3,4]thiadiazin-7-yl)(4-methoxyphenyl)methanone]: the half-maximal inhibitory concentration (IC50) in data set [1] stood at 2000 ± 400 nM; in [2], 700 ± 90 nM; in [4] it was 1100 ± 700 nM; in data set [5] it was 1000 ± 400 nM; in data set [6] it was 400 ± 5 nM; in data set [9], 2300 ± 1600 nM. Also, the IC50 was 2500 ± 200 nM in data set [10] and 600 ± 200 nM in [12]. Also, the EC50 in [3] is more than 100000 nM. Moreover, in data set [7], the “viability of normal PBMCs” value is reported as “did not inhibit the viability”. In data set [7], the “number of apoptotic and dead cells” value was “small increase in the number of apoptotic and dead cells”. The molecule also yielded a CC50 in data set [8] of less than 800 nM. Besides, the polymerization of tubulin entry in [11] was “inhibit the polymerization of tubulin in a dose-dependent manner”.
With `COc1ccc(C(=O)C2Sc3nnc(-n4nc(C)cc4C)n3NC2c2ccccc2Cl)cc1` (racemic) [Compound 5n, ( ±)-(6-(2-Chlorophenyl)-3-(3,5-dimethyl-1H-pyrazol-1-yl)-6,7-dihydro-5H-[1,2,4]triazolo[3,4-b][1,3,4]thiadiazin-7-yl)(4-methoxyphenyl)methanone], the IC50 in [1] is 71200 nM; in [2], 68300 nM; in [4], 63100 nM; in [5], more than 100000 nM; in data set [6] it was 53900 nM; in data set [9] it was 53200 nM. Also, the values for the IC50 in data set [10] and in data set [12] were more than 100000 nM and 91700 nM, respectively. This molecule had an EC50 in data set [3] of more than 100000 nM. This molecule also had a CC50 in data set [8] of more than 100000 nM.
